Test results taken from ChEMBL document CHEMBL1955854, “New retinoid derivatives as back-ups of Adarotene” (Bioorg Med Chem, 2012).

What was measured:
[1] = Chemical stability in aqueous buffer containing 5% DMSO and 5% tween 80 at pH 7.4 assessed as compound recovery in anoxic conditions after 24 hrs by UPLC analysis; assay type: physicochemical; settings: read-out: Stability
Procedure, shortened: (§1)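 Stability at 37 °C in aqueous buffer with 5% DMSO and 5% Tween 80 at pH 1.2, 6.8 or 7.4; percent recovery by HPLC/UPLC on BEH C18 column, water+0.1% TFA/acetonitrile gradient from 40% to 95% acetonitrile over 8 min, room temperature.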

A-431 [2] = assay: Antiproliferative activity against human A431 cells incubated for 24 hrs drug exposure measured after 48 hrs of recovery by sulforhodamine B assay; assay type: functional, cell-based
Mus musculus [3] = assay: Toxicity in nude CD1 mouse xenografted with human A431 cells assessed as body weight loss at 37 mg/kg, ip administered qd 3 times per week for 2 weeks; assay type: organism-based, A-431; design: dose 37 mg/kg, route intraperitoneal; settings: in vivo, 336 h
Procedure, shortened: (§2)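 CD1 nude mice bore s.c. A431 xenografts (5 × 10⁶ cells, right flank, 8 mice per group). Dosing started on day 3 on a qdx3/wx2w schedule, in vehicle of 10% DMSO, 9% HPBCD and 14.4% PEG1000 in water. Mice were weighed daily, and BWL% = 100 − (mean body weight day x / mean body weight day 1 × 100), with day 1 the first treatment day. The maximum BWL is reported.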

[4] = Chemical stability in aqueous buffer containing 5% DMSO and 5% tween 80 at pH 1.2 assessed as compound recovery in anoxic conditions after 3 hrs by UPLC analysis; assay type: physicochemical; settings: read-out: Stability; procedure, shortened: as §1
Mus musculus [5] = assay: Toxicity in nude CD1 mouse xenografted with human A431 cells assessed as body weight loss at 37 mg/kg, po administered qd 3 times per week for 2 weeks; assay type: organism-based, A-431; design: dose 37 mg/kg, route oral; settings: in vivo, 336 h; procedure, shortened: as §2
[6] = Chemical stability in aqueous buffer containing 5% DMSO and 5% tween 80 at pH 6.8 assessed as compound recovery in anoxic conditions after 24 hrs by UPLC analysis; assay type: physicochemical; settings: read-out: Stability; procedure, shortened: as §1
[7] = Solubility in water; assay type: physicochemical; settings: buffer
NCI-H460 [8] = assay: Antiproliferative activity against human NCI-H460 cells incubated for 24 hrs drug exposure measured after 48 hrs of recovery by sulforhodamine B assay; assay type: functional, cell-based
[9] = Chemical stability in aqueous buffer containing 5% DMSO and 5% tween 80 at pH 7.4 assessed as compound recovery in anoxic conditions after 6 hrs by UPLC analysis; assay type: physicochemical; settings: read-out: Stability; procedure, shortened: as §1
A-431 [10] = assay: Antitumor activity against human A431 cells xenografted in nude CD1 mouse assessed as tumor volume inhibition at 37 mg/kg, ip administered qd 3 times per week for 2 weeks relative to control; assay type: functional; settings: A-431, ip, 336 h, route intraperitoneal, read-out: TGI
Procedure, shortened: (§3)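 A431 epidermoid carcinoma cells (5 × 10⁶) from in vitro culture were injected s.c. into the right flank of CD1 nude mice on day 0, with 8 mice per group. Dosing began on day 3, at tumors of about 50 mm³, on a qdx3/wx2w schedule. Vehicle was 10% DMSO, 9% HPBCD and 14.4% PEG1000 in water. Tumor diameters were measured twice weekly by caliper, and TVI% was taken versus the vehicle group (Mann–Whitney).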

[11] = Chemical stability in aqueous buffer containing 5% DMSO and 5% tween 80 at pH 1.2 assessed as compound recovery in anoxic conditions after 12 hrs by UPLC analysis; assay type: physicochemical; settings: pH 1.2, 12 h; procedure, shortened: as §1
A-431 [12] = assay: Antitumor activity against human A431 cells xenografted in nude CD1 mouse assessed as tumor volume inhibition at 37 mg/kg, po administered qd 3 times per week for 2 weeks relative to control; assay type: functional; settings: A-431, 336 h, read-out: TGI; procedure, shortened: as §3
Mus musculus [13] = assay: Toxicity in nude CD1 mouse xenografted with human A431 cells assessed as body weight loss at 40 mg/kg, po administered qd 3 times per week for 2 weeks; assay type: organism-based, A-431; design: dose 40 mg/kg, route oral; settings: in vivo, 336 h; procedure, shortened: as §2
A-431 [14] = assay: Antitumor activity against human A431 cells xenografted in nude CD1 mouse assessed as tumor volume inhibition at 40 mg/kg, po administered qd 3 times per week for 2 weeks relative to control; assay type: functional; settings: A-431, 336 h, read-out: TGI; procedure, shortened: as §3
Mus musculus [15] = assay: Toxicity in nude CD1 mouse xenografted with human A431 cells assessed as body weight loss at 40 mg/kg, ip administered qd 3 times per week for 2 weeks; assay type: organism-based, A-431; design: dose 40 mg/kg, route intraperitoneal; settings: in vivo, 336 h; procedure, shortened: as §2
Plasma [16] = assay: Prodrug conversion in mouse plasma assessed as drug concentration at 1 hr; assay type: ADME, cell-free
Procedure, shortened: (§4)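 Prodrugs already shown stable at pH 1.2, 6.8 and 7.4 were incubated in murine plasma and sampled over time up to 6 h. A parallel incubation used murine plasma pretreated with the esterase inhibitor PMSF (phenylmethyl sulfonyl fluoride).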

Plasma [17] = assay: Prodrug conversion in mouse plasma assessed as drug concentration at 0.5 hrs; assay type: ADME, cell-free; procedure, shortened: as §4
Plasma [18] = assay: Prodrug conversion in mouse plasma assessed as drug concentration at 3 hrs; assay type: ADME, cell-free; procedure, shortened: as §4
Plasma [19] = assay: Prodrug conversion in mouse plasma assessed as drug concentration at 6 hrs in presence of esterase inhibitor PMSF; assay type: ADME, cell-free; procedure, shortened: as §4
A-431 [20] = assay: Antitumor activity against human A431 cells xenografted in nude CD1 mouse assessed as tumor volume inhibition at 40 mg/kg, ip administered qd 3 times per week for 2 weeks relative to control; assay type: functional; settings: A-431, ip, 336 h, route intraperitoneal, read-out: TGI; procedure, shortened: as §3
Plasma [21] = assay: Prodrug conversion in mouse plasma assessed as drug concentration at 6 hrs; assay type: ADME, cell-free; procedure, shortened: as §4
[22] = Toxicity in po dosed nude CD1 mouse xenografted with human A431 cells assessed as mortality administered qd 3 times per week for 2 weeks; assay type: organism-based, A-431; settings: in vivo
NCI-H460 [23] = assay: Antitumor activity against human NCI-H460 cells xenografted in nude CD1 mouse assessed as tumor volume inhibition at 13 mg/kg, iv administered qd 3 times per week for 2 weeks relative to control; assay type: functional; settings: NCI-H460, 336 h, read-out: TGI
Procedure, shortened: (§5)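 CD1 nude mice given s.c. right-flank NCI-H460 (3 × 10⁶) or A431 (5 × 10⁶) cells from culture on day 0; eight mice per group. Dosing began day 3 at ~50 mm³ tumors; vehicle 10% DMSO, 9% HPBCD, 14.4% PEG1000 in water. Diameters taken biweekly by caliper; mice weighed daily, maximum BWL% reported; Mann–Whitney versus vehicle.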

A-431 [24] = assay: Antitumor activity against human A431 cells xenografted in nude CD1 mouse assessed as tumor volume inhibition at 25 mg/kg, po administered qd 3 times per week for 2 weeks relative to control; assay type: functional; settings: A-431, 336 h, read-out: TGI; procedure, shortened: as §5
NCI-H460 [25] = assay: Antitumor activity against human NCI-H460 cells xenografted in nude CD1 mouse assessed as tumor volume inhibition at 25 mg/kg, po administered qd 3 times per week for 2 weeks relative to control; assay type: functional; settings: NCI-H460, 336 h, read-out: TGI; procedure, shortened: as §5
Mus musculus [26] = assay: Toxicity in nude CD1 mouse xenografted with human A431 cells assessed as body weight loss at 25 mg/kg, po administered qd 3 times per week for 2 weeks; assay type: organism-based, A-431; design: dose 25 mg/kg, route oral; settings: in vivo, 336 h; procedure, shortened: as §5
Mus musculus [27] = assay: Toxicity in nude CD1 mouse xenografted with human NCI-H460 NSCLC cells assessed as body weight loss at 13 mg/kg, iv administered qd 3 times per week for 2 weeks; assay type: organism-based; design: dose 13 mg/kg, route intravenous; settings: in vivo, 336 h; procedure, shortened: as §5
[28] = Toxicity in iv dosed nude CD1 mouse xenografted with human A431 cells assessed as mortality administered qd 3 times per week for 2 weeks; assay type: organism-based, A-431; settings: in vivo
Mus musculus [29] = assay: Toxicity in nude CD1 mouse xenografted with human NCI-H460 NSCLC cells assessed as body weight loss at 25 mg/kg, po administered qd 3 times per week for 2 weeks; assay type: organism-based; design: dose 25 mg/kg, route oral; settings: in vivo, 336 h; procedure, shortened: as §5

SMILES: Cl.O=C(O)/C=C/c1ccc(-c2ccc(OC(=O)NCCN3CCOCC3)c(C34CC5CC(CC(C5)C3)C4)c2)cc1
- remaining at 24 h [1]: 85%
- IC50 (A-431 [2]): 1400 nM
- Activity (Mus musculus [3]): 0%
- remaining at 3 h [4]: > 99%
- Activity (Mus musculus [5]): 0%
- remaining at 24 h [6]: > 99%
- solubility [7]: Insoluble
- IC50 (NCI-H460 [8]): 920 nM
- remaining at 6 h [9]: > 99%
- inhibition in vivo at 37 mg/kg (A-431 [10]): 21%
- Stability [11]: Stable
- inhibition in vivo at 37 mg/kg (A-431 [12]): 0%

SMILES: Cl.O=C(O)/C=C/c1ccc(-c2ccc(OC(=O)N3CCC(N4CCCCC4)CC3)c(C34CC5CC(CC(C5)C3)C4)c2)cc1
- remaining at 24 h [1]: > 99%
- Activity (Mus musculus [13]): 4%
- inhibition in vivo at 40 mg/kg (A-431 [14]): 22%
- IC50 (A-431 [2]): > 10000 nM
- Activity (Mus musculus [15]): 0%
- Drug metabolism (Plasma [16]): 100%
- remaining at 3 h [4]: > 99%
- Drug metabolism (Plasma [17]): 100%
- remaining at 24 h [6]: > 99%
- Drug metabolism (Plasma [18]): 100%
- solubility [7]: Insoluble
- IC50 (NCI-H460 [8]): > 10000 nM
- Drug metabolism (Plasma [19]): 4.13%
- inhibition in vivo at 40 mg/kg (A-431 [20]): 26%
- Stability [11]: Stable
- Drug metabolism (Plasma [21]): 100%

SMILES: O=C(O)/C=C/c1ccc(-c2ccc(O)c(C34CC5CC(CC(C5)C3)C4)c2)cc1 [ADAROTENE]
- remaining at 24 h [1]: > 99%
- IC50 (A-431 [2]): 120 nM
- MTD at 336 h [22]: 25 mg/kg
- remaining at 3 h [4]: > 99%
- inhibition in vivo at 13 mg/kg (NCI-H460 [23]): 37%
- remaining at 24 h [6]: > 99%
- inhibition in vivo at 25 mg/kg (A-431 [24]): 36%
- solubility [7]: Insoluble
- inhibition in vivo at 25 mg/kg (NCI-H460 [25]): 34%
- IC50 (NCI-H460 [8]): 200 nM
- Activity (Mus musculus [26]): 12%
- Activity (Mus musculus [27]): 8%
- MTD at 336 h [28]: 13 mg/kg
- Stability [11]: Stable
- Activity (Mus musculus [29]): 9%
